M1 antagonist – antagonists of rat M1 muscarinic receptor; CHO-M1 cells, Fluo-4 calcium, ACh EC80 antagonist mode; active compounds read low; B-score at 10 µM; hit rate 3.4% among 64,000;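 active = calcium fluorescence response, raw or row-and-column corrected B-score, differing from the plate sample mean either way at a set confidence level, mostly lower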
D1 mod – D1 CRE-luciferase signal change, two-sided – cell-based, HEK293 D1, dopamine EC30, D1 allosteric modulator project, primary screen | dopamine EC30 potentiation; actives deviate in either direction | B-score at 10 µM | hit rate 5.9% among 58,000 | AID 641, 2007;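 active = luminescence count or its row- and column-corrected plate score outside the 99.7% band of the plate's sample wells, on either side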
Target sequence (P21728 whole entry, looked up): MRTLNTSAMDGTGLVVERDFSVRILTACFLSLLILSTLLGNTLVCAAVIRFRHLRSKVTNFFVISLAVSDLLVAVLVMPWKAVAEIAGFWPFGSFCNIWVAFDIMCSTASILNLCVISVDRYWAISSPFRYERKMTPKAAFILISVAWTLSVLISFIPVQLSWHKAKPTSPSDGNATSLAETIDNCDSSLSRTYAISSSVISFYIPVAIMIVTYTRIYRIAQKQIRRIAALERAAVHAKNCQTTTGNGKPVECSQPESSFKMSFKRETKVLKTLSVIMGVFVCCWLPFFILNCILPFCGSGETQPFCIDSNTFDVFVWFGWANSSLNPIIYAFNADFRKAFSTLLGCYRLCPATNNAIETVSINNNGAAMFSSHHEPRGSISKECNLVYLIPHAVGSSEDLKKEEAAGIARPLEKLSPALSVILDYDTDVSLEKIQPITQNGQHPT
S1P3 ag – human S1P3 receptor agonists, primary screen, cell-based, primary and confirmation, NFAT-BLA reporter; S1P3 NFAT-BLA reporter cells, agonism, FRET ratio; relative to 1 µM S1P, basal subtracted; activation, % at 4.5 µM; hit rate 0.1% among 60,000; Sphingosine 1-phosphate receptor 3 (Homo sapiens), Q99500;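 active = activation above the screen-wide mean plus 3 SD, cut at about 4.5% in these data, passing the limit was not always enough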
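Assay system: stable CHO line with human S1P3, Gα16, NFAT-BLA reporter; Detection: FRET β-lactamase substrate fluorescence, excitation 405 nm, 460/535 nm emission ratio, background-subtracted; Read-out: percent activation versus median 1 µM S1P response, basal-subtracted, per plate; Incubation: cells plated overnight, compound 4 h 37 °C, substrate 2 h RT.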
M1 ag – M1 muscarinic receptor agonists, primary screen, CHO-M1 cells, Fluo-4 calcium, agonist mode; Fluo-4 calcium fluorescence; active compounds read high; hit rate 3% among 64,000; B-score at 10 µM;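 active = fluorescence rise, raw or as B-score row- and column-corrected plate score, outside the 99.7% band of its plate's samples, either direction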
S1P1 ag pot – S1P1 agonists and agonism potentiators, primary screen, cell-based, primary and confirmation screens, CRE-bla reporter; Sphingosine 1-phosphate receptor 1 (Homo sapiens), P21453; S1P1 CRE-bla cells, forskolin, beta-lactamase FRET, potentiator mode; S1P1 agonist co-added at EC20, 2 nM; 100% = saturating reference agonist, 0% = basal; activation, % at 9.5 µM; hit rate 0.57% among 56,000; AID 449, 2006;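 active = activation above a cutoff set at the mean activation of all tested compounds plus 3 SD, cut at about 54% in these data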;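 also: forskolin at 4 µM as EC80 and the EC20 agonist is SEW2871; 100% = SEW2871 at its EC100 plus forskolin at EC80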
D1 PAM confirm – D1 receptor positive allosteric modulators, retest, confirmation, cell-based, HEK293 D1, CRE-luciferase, duplicate; shares compounds with D1 mod; dopamine EC30 potentiation; active compounds read high; luminescence at 10 µM; hit rate 88% among 2,200;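 active = luminescence in either of two replicates above the same-plate mean plus 3 SD of the low-dose dopamine control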
D1 ag no DA – D1 receptor agonism without dopamine, confirmation, mechanism study for D1 allosteric modulator project, cell-based, HEK293 D1, CRE-luciferase, secondary assay 1. hit rate 0.8% among 1,900. AID 646, 2007. shares compounds with D1 mod. luminescence at 10 µM. luminescence, no dopamine; active compounds read high; in the data active = luminescence above about 3900
Isoprot counter – alters isoproterenol CRE-luciferase response in HEK293 cells; HEK293 D1 CRE-luciferase, isoproterenol EC30 counter-screen; calls only at 10 µM; shares compounds with D1 mod; hit rate 63% among 2,200;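 active = luminescence in either replicate above plate mean of wells with a partly effective reference agonist dose plus 3 SD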;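 also: isoproterenol raises cAMP through native beta-adrenoceptor Gs so signal bypasses D1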
Active calls of the source: *; i = inactive; nt = not tested or not shown; + = active, no number. This is a sample that favours compounds with a hit; in the whole collection about 11% have one here.

SMILES | M1 antagonist | D1 mod | S1P3 ag | M1 ag | S1P1 ag pot | D1 PAM confirm | D1 ag no DA | Isoprot counter
CCOc1ccccc1N1C(=O)CC(Sc2ncccc2C(=O)O)C1=O (stereo not given) | 0.886 | -0.307 | -1.0 | 1.3 | -30.1 | nt | nt | nt
CCOc1ccccc1C1NC(=O)NC(C)=C1C(=O)OC1CCCCC1 (stereo not given) | 0.493 | 4.2* | -1.4 | 1.26 | -12.5 | 5388* | 1456 | i
CCn1nnc(-c2ccccc2NC(=O)c2cc(OC)c(OC)c(OC)c2)n1 | -0.0264 | 5.48* | -0.2 | 0.0143 | -46.9 | 16052* | 1640 | +
N#CCSc1nc2c(sc(=S)n2Cc2ccco2)c(=O)n1-c1ccc(F)cc1 | 0.414 | 2.97* | nt | 1.04 | nt | 10848* | 1572 | i
COc1ccc(NC(=O)NCCN2CCN(c3cccc(Cl)c3)CC2)cc1 | 0.371 | -0.685 | -0.7 | -0.721 | 17.4 | nt | nt | nt
CC(=O)Nc1ccc(C2NC(=O)c3ccccc3O2)cc1 (stereo not given) | -0.83 | 3.06* | -1.7 | -0.64 | -19.0 | 4184 | 1712 | i
CCOC(=O)c1c(C)c2c(n1C)CCC/C2=N\O | -0.126 | 6.5* | 0.3 | 1 | -21.5 | 9680* | 1536 | +
COc1ccc2nc3oc(C(=O)N4CCN(c5cccc(Cl)c5)CC4)cc3cc2c1 | -0.344 | 3.59* | -0.1 | 0.888 | 29.3 | 5456 | 1484 | i
COc1cccc(NC(=O)CN2CCN(c3ccc(F)cc3)CC2)c1 | 0.156 | 0.607 | 0.8 | 0.49 | -4.9 | nt | nt | nt
CC1(C)Cc2c(C#N)c(SCCC#N)nc(N3CCOCC3)c2CS1 | 1.59 | 5.49* | 7.3 | 0.144 | 3.9 | 12904* | 1588 | +
COc1ccc(/C=N/n2c(SC)nnc2-c2ccccc2)c(OC)c1OC | 0.0348 | 0.377 | -0.7 | 1.34 | -4.6 | nt | nt | nt
O=C(CSc1nnc(-c2ccccc2Br)o1)N1CCc2ccccc2C1 | -0.0871 | 9.92* | 1.3 | -0.213 | 11.4 | 18392* | 1512 | +
Cn1c(=O)c2c(-c3ccc(C(C)(C)C)cc3)n(N3CCOCC3)cc2n(C)c1=O | -0.211 | 3.8* | 0.8 | -1.2 | -23.3 | 9948* | 1848 | i
CCOc1ccc(C(C)=O)cc1Cn1nc(C(=O)O)c2ccccc2c1=O | -1.12 | 1.06 | 0.0 | 0.533 | -22.4 | nt | nt | nt
COc1ccc(CC(=O)Nc2cccc(-c3nnc(-c4ccc(C)cc4)o3)c2)cc1OC | -0.608 | -0.172 | -0.5 | -0.715 | 2.2 | nt | nt | nt
CCn1cc(C(=O)Nc2nncs2)c(=O)c2cc(F)c(N3CCN(C(=O)c4ccco4)CC3)cc21 | -0.0143 | 0.775 | -0.8 | 2.06 | 9.5 | nt | nt | nt
COc1ccc(CCNc2c(N)n(Cc3ccccc3)c(=O)[nH]c2=O)cc1OC | -0.111 | 4.74* | -0.8 | -1.02 | -16.2 | 14452* | 1596 | +
CCOc1ccc(-c2[nH]nc3c2C(c2ccc4c(c2)OCO4)C(C#N)=C(N)O3)cc1OC (stereo not given) | 0.0234 | 2.42* | -0.3 | -0.412 | 1.7 | 10328* | 10840* | +
O=C1C(Cl)=C(NCC2CCCO2)C(=O)N1Cc1ccccc1 (stereo not given) | 1.55 | 4.79* | -0.9 | -1.73 | -11.8 | 9896* | 1724 | i
CC(C)C1N=C2c3ccccc3N=C(SCC#N)N2C1=O (stereo not given) | 0.458 | 5.05* | -0.8 | -0.279 | -19.6 | 10160* | 1524 | i
Cc1ccc(N2CC(C(=O)NCc3ccccn3)CC2=O)cc1 (stereo not given) | 1.81 | -0.0946 | -0.5 | -0.0998 | 9.4 | nt | nt | nt
CCOc1ccc(OCc2ccc(C(=O)NCc3ccncc3)o2)cc1 | 0.000959 | -0.555 | -1.1 | -0.543 | 11.0 | nt | nt | nt
CCCn1c(=NC(=O)c2ccco2)c(C(=O)OCC)cc2c(=O)n3ccccc3nc21 | -1.07 | 6.12* | -0.4 | 0.805 | nt | 16752* | 1572 | i
COc1ccc2c(c1)CCc1c(C(=O)NCCc3ccc(OC)c(OC)c3)noc1-2 | 0.487 | 3.02 | -1.5 | -0.392 | 50.0 | nt | nt | nt
CCOC(=O)c1cc2c(=O)n3ccccc3nc2n(CCCOC)c1=NC(C)=O | 0.143 | 4.65* | nt | -0.179 | nt | 9064* | nt | i
SMILES | M1 antagonist | D1 mod | S1P3 ag | M1 ag | S1P1 ag pot | D1 PAM confirm | D1 ag no DA | Isoprot counter
COc1ccc(-c2noc(CCC(N)=O)n2)cc1OC | 2.26 | 3.56* | -0.7 | 0.00548 | -6.4 | 13684* | 1704 | i
COc1ccc(-c2coc3cc(O)cc(O)c3c2=O)cc1 | -3.08 | 6.2* | -1.6 | 0.533 | -17.0 | 9820* | 1216 | i
COc1cccc(C2c3c(oc4ccc(Cl)cc4c3=O)C(=O)N2c2cc(C)on2)c1OC (stereo not given) | -0.375 | -0.0299 | -1.5 | -0.617 | -3.1 | nt | nt | nt
COc1ccc(/C=N/n2c(SC)nnc2-c2ccccc2)cc1C | -0.0807 | 16.1* | -0.2 | -0.185 | -30.6 | 23520* | 1680 | +
CCCOC(=O)CSc1nc(N)c(C#N)c(CC)c1C#N | 0.439 | -0.00462 | 0.8 | 0.0224 | -32.3 | nt | nt | nt
COc1ccccc1N1CCN(S(=O)(=O)Cc2ccccc2Cl)CC1 | 0.83 | -1.2 | -0.9 | 0.788 | nt | nt | nt | nt
O=C(COC(=O)C1c2ccccc2Oc2ccccc21)NC1CCS(=O)(=O)C1 (stereo not given) | 1.29 | -0.0195 | -0.8 | -0.0497 | 12.8 | nt | nt | nt
CCn1c(SCc2cccnc2)nc2c1c(=O)n(C)c(=O)n2C | 1.15 | 4.97* | -0.1 | 0.021 | -10.0 | 5832* | 1320 | i
CSc1nc(Oc2ccc(=O)[nH]n2)nc(N(C)C)n1 | 0.54 | nt | 0.2 | -0.842 | -5.7 | nt | nt | nt
O=C(Nc1cc(Cl)ccc1N1CCOCC1)c1cnccn1 | 0.314 | 3.07* | nt | 0.156 | nt | 7880* | 1408 | i
CCOC(=O)c1cc2cc(F)ccc2nc1C | -0.0612 | 10* | -0.3 | -0.583 | 0.9 | 12456* | 1480 | +
Cc1csc(-c2coc3cc(O)cc(C)c3c2=O)n1 | -1.17 | 0.0192 | -1.7 | 0.633 | -14.6 | nt | nt | nt
COc1cc(OC)cc(C(=O)N2CCN(C(=O)c3ccc(OC)c(OC)c3)CC2)c1 | 0.315 | 14* | -0.7 | 2.29 | nt | 19992* | 1652 | +
CCOC(=O)c1ccc(Oc2nc(NC)nc(OC)n2)cc1 | 2.7* | 3.76* | nt | -0.503 | nt | 9704* | 1500 | +
CC(C)(C)c1cc(CN2CCN(CCO)CC2)cc(C(C)(C)C)c1O | 0.171 | -1.28 | -0.6 | -0.638 | 32.6 | nt | nt | nt
COc1ccc(-c2noc(CN(C(=O)c3ccc(OC(C)=O)cc3)C(C)C)n2)cc1OC | -0.464 | 3.88* | -0.2 | -0.176 | -47.1 | 7848* | 1480 | +
Cc1cc(C)nc(N2CCC(C(=O)O)CC2)n1 | 0.28 | -0.831 | -0.1 | -0.381 | 6.1 | nt | nt | nt
